Test results published in ChEMBL document CHEMBL1135780, “6-Chloro-3-alkylamino-4H-thieno[3,2-e]-1,2,4-thiadiazine 1,1-dioxide derivatives potently and selectively activate ATP sensitive potassium channels of pancreatic beta-cells” (J Med Chem, 2002).

Key:
[1] = LogD for water and octanol distribution coefficient at pH 7.4; format: physicochemical
Procedure, shortened: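 Three titrations on one sample, with 1.00 mL then 10.00 mL octanol added before the second and third. Aqueous pKa used in refinement; combined multiset gives LogD at pH 7.4.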

Rattus norvegicus [2] = species on record: Rattus norvegicus; assay: Maximum change in MAP in rat; format: functional
Procedure, shortened: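 Anaesthetized male Sprague–Dawley rats given 3 mg/kg iv bolus (0.3 mg/kg for one compound) in 0.15% NaOH/saline via jugular cannula. Maximal percent change in mean arterial pressure over 5 min after dosing; mean ± SEM, 2–4 animals.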

Beta-TC6 [3] = assay: Percentage insulin release in vitro in beta-TC6 cells; format: functional; settings: Mus musculus
Procedure, shortened: (§1)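 βTC6 cells, 5 × 10⁴/well, grown 3 days in DMEM + 10% FCS, 11 mM glucose, 20 mM Hepes. Washed twice in NN buffer with 0.1% BSA, preincubated 60 min, then 3 h with 22 mM glucose, 0.1 mM IBMX and serial compound dilutions. Insulin in supernatant measured by in-house ELISA (guinea pig anti-insulin, rat insulin standard). Reference compound as positive control.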

Beta-TC6 [4] = assay: Ability to inhibit the release of insulin from the mouse beta-TC6 cell line; format: functional, cell-based; procedure, shortened: as §1
Rattus norvegicus [5] = species on record: Rattus norvegicus; assay: Inhibition of glucose-stimulated insulin release from Wistar rat islets; format: functional
Procedure, shortened: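 Isolated rat islets held overnight in RPMI, 10% FCS, 11 mM glucose, then 10 islets/well overnight in DMEM, 10% FCS, 3 mM glucose. Run like the βTC6 assay (60 min NN buffer preincubation, 3 h with 22 mM glucose and serial dilutions) without IBMX. Insulin by in-house ELISA.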

[6] = Acid dissociation constant was determined; format: ADME
Procedure, shortened: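 Potentiometric titration from pH 2 to 10.5 in 80% MeOH cosolvent. Three titrations on the same sample, with 0.15 M KCl added before the second. psKa values extrapolated to 0% cosolvent by Yasuda–Shedlovsky.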

Rattus norvegicus [7] = species on record: Rattus norvegicus; assay: Vasodilation effects on Wistar rat mesenteric arteries precontracted with phenylephrine; format: functional
[8] = target: T1, Sulfonylurea receptor 1, Kir6.2 (Homo sapiens, UniProt Q09428+Q14654); assay: Inhibition of [3H]glibenclamide binding to HEK293 cells co-expressing human Sulfonylurea receptor SUR1 and Inward rectifier K+ channel Kir6.2 at high affinity state with 2 mM MgATP; format: cell-based
T1 sequence (Q14654 whole entry): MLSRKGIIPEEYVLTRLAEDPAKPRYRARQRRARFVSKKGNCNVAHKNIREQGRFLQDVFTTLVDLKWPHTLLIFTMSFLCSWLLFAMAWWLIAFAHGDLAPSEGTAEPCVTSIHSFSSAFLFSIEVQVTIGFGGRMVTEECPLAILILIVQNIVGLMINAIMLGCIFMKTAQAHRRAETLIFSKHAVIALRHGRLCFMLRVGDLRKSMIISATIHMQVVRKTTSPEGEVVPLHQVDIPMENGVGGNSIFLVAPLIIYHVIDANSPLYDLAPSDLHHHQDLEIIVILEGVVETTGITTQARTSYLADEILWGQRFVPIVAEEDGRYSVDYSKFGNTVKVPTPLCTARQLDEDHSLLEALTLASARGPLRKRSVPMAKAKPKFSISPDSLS
T1 sequence (Q09428 whole entry): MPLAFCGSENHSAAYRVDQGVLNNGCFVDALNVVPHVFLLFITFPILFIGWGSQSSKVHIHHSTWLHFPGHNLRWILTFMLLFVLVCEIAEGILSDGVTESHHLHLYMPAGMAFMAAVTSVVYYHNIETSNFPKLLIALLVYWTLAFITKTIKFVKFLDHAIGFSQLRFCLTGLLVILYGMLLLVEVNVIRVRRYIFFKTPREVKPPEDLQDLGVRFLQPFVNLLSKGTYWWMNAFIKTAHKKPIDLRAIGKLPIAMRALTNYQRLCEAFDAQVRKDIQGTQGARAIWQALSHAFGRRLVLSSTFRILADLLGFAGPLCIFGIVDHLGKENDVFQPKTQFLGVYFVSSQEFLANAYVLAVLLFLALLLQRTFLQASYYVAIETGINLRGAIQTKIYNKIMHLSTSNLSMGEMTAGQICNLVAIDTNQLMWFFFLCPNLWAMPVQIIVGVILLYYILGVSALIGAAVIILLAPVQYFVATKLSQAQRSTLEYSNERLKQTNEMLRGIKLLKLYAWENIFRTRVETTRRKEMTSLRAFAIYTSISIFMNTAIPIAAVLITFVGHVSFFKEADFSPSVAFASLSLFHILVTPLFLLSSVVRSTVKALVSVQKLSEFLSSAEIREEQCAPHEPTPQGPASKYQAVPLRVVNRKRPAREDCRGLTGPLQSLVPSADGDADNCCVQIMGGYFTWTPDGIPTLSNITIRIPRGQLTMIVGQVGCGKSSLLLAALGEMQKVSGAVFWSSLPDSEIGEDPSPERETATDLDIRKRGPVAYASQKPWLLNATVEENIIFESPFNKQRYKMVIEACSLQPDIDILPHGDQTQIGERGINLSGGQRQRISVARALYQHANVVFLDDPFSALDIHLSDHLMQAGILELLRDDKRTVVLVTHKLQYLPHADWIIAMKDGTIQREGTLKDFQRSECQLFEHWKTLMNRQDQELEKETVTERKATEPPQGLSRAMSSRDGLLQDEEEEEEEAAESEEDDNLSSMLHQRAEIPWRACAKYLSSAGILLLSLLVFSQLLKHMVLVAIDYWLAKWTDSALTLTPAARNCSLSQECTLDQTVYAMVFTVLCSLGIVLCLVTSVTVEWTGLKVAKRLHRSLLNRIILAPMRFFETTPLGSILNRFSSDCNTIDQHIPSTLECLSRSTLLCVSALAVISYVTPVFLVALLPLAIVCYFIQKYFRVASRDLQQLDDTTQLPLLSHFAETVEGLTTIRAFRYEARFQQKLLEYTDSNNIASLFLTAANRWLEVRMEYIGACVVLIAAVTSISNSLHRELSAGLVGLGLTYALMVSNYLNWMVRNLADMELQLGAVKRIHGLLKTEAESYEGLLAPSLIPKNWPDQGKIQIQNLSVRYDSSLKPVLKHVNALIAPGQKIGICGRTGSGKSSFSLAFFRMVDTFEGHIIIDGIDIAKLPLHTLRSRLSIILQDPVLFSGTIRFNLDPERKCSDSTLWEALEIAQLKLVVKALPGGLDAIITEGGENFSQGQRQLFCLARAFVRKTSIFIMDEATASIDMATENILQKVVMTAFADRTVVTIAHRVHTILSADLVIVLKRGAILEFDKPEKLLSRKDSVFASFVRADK

[9] = Changes in potassium fluxes assessed in the glucose responsive insulin-producing murine cell line beta-TC3; format: functional, cell-based, Mus musculus
Procedure, shortened: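 βTC3 membrane potential read as DiBAC4(3) fluorescence at 0.01, 0.1, 1, 10 and 100 µM, four wells each. Signal normalized to each well's initial value and expressed as fractional fluorescence change over 45 min incubation. EC50 from four-parameter nonlinear fit; mean ± SEM of at least three independent experiments.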

[10] = Half life after oral administration to Sprague-Dawley rats; format: ADME, organism-based; settings: rat, in vivo
Procedure, shortened: (§2)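 Cassette dosing, two compounds per cassette, in Sprague–Dawley rats of about 180 g, n = 2. iv doses 0.5 or 0.89 mg/kg; oral doses 1.89 or 2.0 mg/kg. Vehicle 0.1 M potassium phosphate pH 8.0, or PEG 300 based. Heart-puncture sampling, one rat per point. Plasma levels by LC/MS/MS; noncompartmental analysis.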

[11] = target: T1, Sulfonylurea receptor 1, Kir6.2; assay: (§3) Inhibition of [3H]glibenclamide binding to HEK293 cells co-expressing human Sulfonylurea receptor SUR1 and Inward rectifier K+ channel Kir6.2 without ATP; format: cell-based
[12] = Partition coefficient (logP); format: physicochemical; settings: octanol/water
[13] = Oral bioavailability in rat (Sprague-Dawley); format: ADME, organism-based; settings: in vivo; for bioavailability: Sprague-Dawley; procedure, shortened: as §2
Rattus norvegicus [14] = species on record: Rattus norvegicus; assay: Reduction in plasma insulin in 30 min post-injection in rat; format: functional; set-up: concentration or dose not given beside the values
Procedure, shortened: (§4)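 Postprandial male Sprague–Dawley rats, 280–320 g, under Hypnorm/Dormicum at 37 °C. 3 mg/kg iv bolus over 20 s via jugular cannula (0.3 mg/kg for one compound), dissolved in 0.15% NaOH and saline. Blood taken every 5–10 min from 15 min pre- to 30 min postinjection. Plasma insulin by ELISA, as % reduction from pre-dose level. 2–4 animals.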

[15] = target: T1, Sulfonylurea receptor 1, Kir6.2; assay: Inhibition of [3H]glibenclamide binding to HEK293 cells co-expressing human Sulfonylurea receptor SUR1 and Inward rectifier K+ channel Kir6.2 at low affinity state with 2 mM MgATP; format: cell-based
Rattus norvegicus [16] = species on record: Rattus norvegicus; assay: Maximum reduction in plasma insulin in rat; format: functional; procedure, shortened: as §4
Rattus norvegicus [17] = species on record: Rattus norvegicus; assay: Ability to relax phenylephrine-contracted rat aorta rings; format: functional
Beta-TC6 [18] = assay: Maximum inhibition of glucose stimulated insulin release from mouse beta-TC6 cells at 10 uM in vitro.; format: functional
Rattus norvegicus [19] = species on record: Rattus norvegicus; assay: Effective concentration required for relaxation of the rat aorta rings; format: functional
Rattus norvegicus [20] = species on record: Rattus norvegicus; assay: Effective concentration required for relaxation of rat aorta rings; format: functional
[21] = target: T1, Sulfonylurea receptor 1, Kir6.2; assay: as §3; format: cell-based; remark: listed apart in the source
Procedure, shortened: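 Membranes from HEK293 cells stably expressing human SUR1/Kir6.2 (100 µg/mL protein) incubated 1 h at 37 °C with 1 nM [3H]glibenclamide in 30 mM HEPES pH 7.4, here without MgCl2 and ATP. Nonspecific binding with 10 µM glipizide. Rapid filtration, scintillation counting; IC50 by one- or two-site sigmoid nonlinear regression.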

| SMILES | IC50 (Beta-TC6 [4]) | IC50 (Rattus norvegicus [5]) | EC50 (Rattus norvegicus [7]) | EC50 [9] | EC50 (Rattus norvegicus [17]) | Change (Rattus norvegicus [2]) | Emax (Beta-TC6 [3]) | Reduction (Rattus norvegicus [14]) | Reduction (Rattus norvegicus [16]) | Emax at 10 µM (Beta-TC6 [18]) | further results |
| --- | --- | --- | --- | --- | --- | --- | --- | --- | --- | --- | --- |
| CC(C)NC1=NS(=O)(=O)c2sc(Cl)cc2N1 | 230 nM | 180 nM | 6200 nM | 600 nM | 266000 nM | -19% | 85% | 96% | 96% |  | logD [1]: 1.63; pKa [6]: 8.35; IC50 [8]: 340 nM; half-life [10]: 2.73 h; IC50 [11]: 554000 nM; logP [12]: 1.84; bioavailability [13]: 65%; IC50 [15]: 187000 nM |
| CC1(NC2=NS(=O)(=O)c3sc(Cl)cc3N2)CCCCC1 | 5330 nM |  |  | 1000 nM | 1400 nM |  |  |  |  | 62% |  |
| CC1(NC2=NS(=O)(=O)c3sc(Cl)cc3N2)CCCC1 | 70 nM |  |  | 80 nM | 6200 nM |  |  |  |  | 79% |  |
| CC1(NC2=NS(=O)(=O)c3sc(Cl)cc3N2)CC1 [TIFENAZOXIDE] | 150 nM |  | 14300 nM | 600 nM | 119000 nM | -4% | 69% | 77% | 85% |  |  |
| CCC(CC)CNC1=NS(=O)(=O)c2sc(Cl)cc2N1 | 240 nM |  |  | > 100000 nM | 8000 nM |  |  |  |  | 38% |  |
| CCCC(C)NC1=NS(=O)(=O)c2sc(Cl)cc2N1 (racemic) | 220 nM |  |  | 41000 nM | 83000 nM |  |  |  |  | 56% |  |
| CC[C@H](C)NC1=NS(=O)(=O)c2sc(Cl)cc2N1 | 410 nM | 70 nM | 19200 nM | 800 nM | 51000 nM | -7% | 79% | 94% | 96% |  | pKa [6]: 8.42; IC50 [8]: 460 nM; IC50 [21]: 420000 nM; half-life [10]: 0.967 h; bioavailability [13]: 49%; IC50 [15]: 309000 nM |
| CCC(C)NC1=NS(=O)(=O)c2sc(Cl)cc2N1 (stereo unspecified) | 160 nM |  |  | 1300 nM | 65000 nM |  |  |  |  | 74% |  |

Further lines, with some results ahead:

| IC50 (Beta-TC6 [4]) | IC50 (Rattus norvegicus [5]) | EC50 (Rattus norvegicus [7]) | EC50 [9] | EC50 (Rattus norvegicus [17]) | SMILES | Change (Rattus norvegicus [2]) | Emax (Beta-TC6 [3]) | Reduction (Rattus norvegicus [14]) | Reduction (Rattus norvegicus [16]) | Emax at 10 µM (Beta-TC6 [18]) | further results |
| --- | --- | --- | --- | --- | --- | --- | --- | --- | --- | --- | --- |
| 1500 nM |  |  | 500 nM | 176000 nM | CCCCCCCCNC1=NS(=O)(=O)c2sc(Cl)cc2N1 |  |  |  |  | 76% |  |
| 2400 nM | 700 nM | 23300 nM | 2000 nM | 64700 nM | CCCNC1=NS(=O)(=O)c2sc(Cl)cc2N1 | 13% | 65% | 16% | 100% | 65% | logD [1]: 2.42; pKa [6]: 8.23; IC50 [8]: 2270 nM; half-life [10]: 1.2 h; IC50 [11]: 924000 nM; logP [12]: 2.49; bioavailability [13]: 69%; IC50 [15]: 584000 nM |
| 1390 nM |  |  | 600 nM | 13400 nM | CCCCNC1=NS(=O)(=O)c2sc(Cl)cc2N1 |  |  |  |  | 66% | EC50 (Rattus norvegicus [19]): 13400 nM |
|  | 20300 nM | 20800 nM | 77400 nM |  | CC1=Nc2ccc(Cl)cc2S(=O)(=O)N1 [DIAZOXIDE] | -26% | 23% | 53% | 53% |  | F [13]: 154%; EC50 (Rattus norvegicus [20]): 12800 nM |
| 20 nM |  |  | 100 nM | 3300 nM | CCC1(NC2=NS(=O)(=O)c3sc(Cl)cc3N2)CCC1 |  |  |  |  | 81% |  |
| 25000 nM |  |  | 400 nM | 2000 nM | CCCCCC(C)NC1=NS(=O)(=O)c2sc(Cl)cc2N1 (racemic) |  |  |  |  | 36% |  |
| 20 nM | 10 nM | 7200 nM | 14 nM | 6500 nM | CC1(NC2=NS(=O)(=O)c3sc(Cl)cc3N2)CCC1 | -48% | 91% | 76% | 82% |  | IC50 [8]: 3 nM; IC50 [11]: 859000 nM; IC50 [15]: 10800 nM |
